From ChEMBL document CHEMBL4732051, “The discovery of potent small molecule activators of human STING” (Eur J Med Chem, 2021)
Calls of active or inactive are those of the source. The rule behind the calls is not given here.

Tests used:
[1] = test system: Stimulator of interferon genes protein (Homo sapiens), Q86WV6 [G230A,R293Q]; experiment: Induction of STING AQ mutant (unknown origin) expressed in HEK293T cells assessed as increase in luciferase coupled ISG54-ISRE activity incubated for 18 hrs luciferase reporter gene assay; type: cell-based; conditions: filed as activator
Sequence of Stimulator of interferon genes protein (Homo sapiens), Q86WV6 [G230A,R293Q] (Q86WV6 whole entry G230A/R293Q): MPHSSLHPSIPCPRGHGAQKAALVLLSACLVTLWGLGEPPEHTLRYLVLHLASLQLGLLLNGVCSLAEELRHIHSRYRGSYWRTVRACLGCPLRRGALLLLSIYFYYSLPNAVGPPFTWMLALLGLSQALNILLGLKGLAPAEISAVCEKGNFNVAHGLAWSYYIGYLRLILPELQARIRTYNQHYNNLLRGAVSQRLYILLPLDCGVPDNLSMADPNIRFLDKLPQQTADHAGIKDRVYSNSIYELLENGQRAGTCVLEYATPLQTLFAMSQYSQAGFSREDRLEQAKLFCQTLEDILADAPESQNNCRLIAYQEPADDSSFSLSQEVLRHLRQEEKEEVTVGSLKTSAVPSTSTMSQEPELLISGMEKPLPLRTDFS

hERG (KCNH2) = hERG (KCNH2) (Homo sapiens, UniProt Q12809); experiment: Inhibition of human ERG at 10 uM
Sequence of hERG (KCNH2) (Q12809 whole entry): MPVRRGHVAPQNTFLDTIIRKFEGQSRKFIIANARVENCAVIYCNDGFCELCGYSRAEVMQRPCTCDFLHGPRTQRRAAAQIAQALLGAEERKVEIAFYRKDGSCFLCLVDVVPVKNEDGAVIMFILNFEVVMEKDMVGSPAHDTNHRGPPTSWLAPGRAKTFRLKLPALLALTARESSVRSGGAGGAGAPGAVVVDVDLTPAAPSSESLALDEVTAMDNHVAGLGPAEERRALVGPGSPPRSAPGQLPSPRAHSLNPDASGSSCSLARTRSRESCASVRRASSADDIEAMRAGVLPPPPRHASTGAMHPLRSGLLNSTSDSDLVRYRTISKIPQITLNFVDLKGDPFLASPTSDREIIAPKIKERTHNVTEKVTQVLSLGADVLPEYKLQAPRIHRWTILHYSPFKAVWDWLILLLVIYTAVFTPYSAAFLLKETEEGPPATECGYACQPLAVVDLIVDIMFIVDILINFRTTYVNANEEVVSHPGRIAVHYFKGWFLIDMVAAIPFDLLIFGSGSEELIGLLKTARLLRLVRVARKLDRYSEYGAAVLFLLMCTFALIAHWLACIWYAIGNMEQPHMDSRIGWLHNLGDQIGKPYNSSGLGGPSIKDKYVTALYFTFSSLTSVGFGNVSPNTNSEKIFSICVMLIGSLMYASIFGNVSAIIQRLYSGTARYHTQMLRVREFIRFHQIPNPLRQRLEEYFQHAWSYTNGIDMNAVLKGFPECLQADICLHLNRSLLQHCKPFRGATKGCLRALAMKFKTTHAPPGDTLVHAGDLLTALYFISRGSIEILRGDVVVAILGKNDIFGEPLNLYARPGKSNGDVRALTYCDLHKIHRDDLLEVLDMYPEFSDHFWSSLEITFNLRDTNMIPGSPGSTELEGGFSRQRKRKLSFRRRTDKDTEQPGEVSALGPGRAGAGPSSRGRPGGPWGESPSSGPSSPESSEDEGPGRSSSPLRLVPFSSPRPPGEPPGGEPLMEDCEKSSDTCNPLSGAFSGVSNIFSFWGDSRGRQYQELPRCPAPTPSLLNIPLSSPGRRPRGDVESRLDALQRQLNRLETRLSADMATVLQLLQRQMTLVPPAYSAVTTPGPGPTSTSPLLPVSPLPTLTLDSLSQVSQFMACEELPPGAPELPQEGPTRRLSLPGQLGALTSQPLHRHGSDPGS

CCRF-SB = experiment: Activation of human wild type STING R232 expressed in CCRF-SB cells assessed as phosphorylation at (Ser396) at 10 uM incubated for 2 hrs and measured by Western blot analysis; conditions: filed as activator
HEK293T [2] = experiment: Activation of human STING R232H mutant expressed in HEK293T cells assessed as phosphorylation of IFR3 at (Ser396) upto 10 uM incubated for 2 hrs and measured by Western blot analysis; type: cell-based; conditions: filed as activator, dose microM <=10, time 2.0 hrs
In short: (§1)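 HEK293T clones stably carrying each human STING variant, picked by blasticidin selection and limiting dilution. 5 x 10^5 cells were exposed to compound at 10μM for 2 h, lysed in RIPA with phosphatase and protease inhibitors, and 10 μg protein run on 10% SDS-PAGE. Immunoblots probed for pSTING (Ser366), pIRF3 (Ser396), total STING, IRF3 and actin, detected by ECL.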

HeLa = experiment: Cytotoxicity against human HeLa cells at 5 to 10 uM; type: cell-based; conditions: dose 5-10 µM
[3] = test system: Stimulator of interferon genes protein (Homo sapiens), Q86WV6 [G230A,R293Q]; experiment: Activation of human STING AQ mutant expressed in HEK293T cells assessed as phosphorylation at (Ser366) at 10 uM incubated for 2 hrs and measured by Western blot analysis; type: cell-based; conditions: filed as activator; in short: as §1
[4] = test system: Stimulator of interferon genes protein (Homo sapiens), Q86WV6 [UNDEFINED MUTATION]; experiment: Activation of human STING R232 in human CCRF-SB cells assessed as phosphorylation at (Ser366) at 10 uM incubated for 2 hrs and measured by Western blot analysis; type: cell-based; conditions: filed as activator
Sequence of Stimulator of interferon genes protein (Homo sapiens), Q86WV6 [UNDEFINED MUTATION] (Q86WV6 whole entry, looked up, change not shown): as the sequence (Q86WV6 whole entry G230A/R293Q) above, with A230G, Q293R counted along it
In short: (§2)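 Tumor cell lines or human primary cells carrying endogenous STING variants; STING KO cells as control. 10µM for 2 h, then lysed in RIPA with phosphatase and protease inhibitors. 10 μg protein on 10% SDS-PAGE, blotted for pSTING (Ser366), pIRF3 (Ser396), STING, IRF3 and actin, ECL detection.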

[5] = test system: Stimulator of interferon genes protein (Homo sapiens), Q86WV6 [R71H,G230A,R293Q]; experiment: Induction of STING HAQ mutant (unknown origin) expressed in HEK293T cells assessed as increase in luciferase coupled ISG54-ISRE activity incubated for 18 hrs luciferase reporter gene assay; type: cell-based; conditions: filed as activator
Sequence of Stimulator of interferon genes protein (Homo sapiens), Q86WV6 [R71H,G230A,R293Q] (Q86WV6 whole entry R71H/G230A/R293Q): as the sequence (Q86WV6 whole entry G230A/R293Q) above, with R71H counted along it

[6] = target: Stimulator of interferon genes protein (Macaca fascicularis) (UniProt A0A2K5TV20); experiment: Activation of cynomolgus monkey STING; conditions: filed as activator
Sequence of Stimulator of interferon genes protein (Macaca fascicularis) (A0A2K5TV20 as listed by the source): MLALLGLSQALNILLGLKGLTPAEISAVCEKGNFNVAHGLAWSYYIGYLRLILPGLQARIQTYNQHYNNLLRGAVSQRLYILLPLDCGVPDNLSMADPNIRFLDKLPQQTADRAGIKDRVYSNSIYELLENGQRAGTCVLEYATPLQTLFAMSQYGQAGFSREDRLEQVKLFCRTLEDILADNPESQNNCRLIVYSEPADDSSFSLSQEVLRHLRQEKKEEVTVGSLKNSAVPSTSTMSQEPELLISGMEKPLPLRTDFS

[7] = target: T1, Stimulator of interferon genes protein (Homo sapiens, UniProt Q86WV6); experiment: Activation of human STING in human PBMC cells assessed as induction of CXCL10 expression at 10 uM incubated upto 24 hrs and measured by qt-PCR analysis; type: cell-based; conditions: filed as activator, time hrs <=24
T1 sequence (Q86WV6 whole entry): as the sequence (Q86WV6 whole entry G230A/R293Q) above, with A230G, Q293R counted along it
In short: (§3)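 2 x 10^5 freshly isolated human PBMC from healthy donors, separated on Histopaque, given a single compound concentration. Harvested early (6 hr) or late (20h). Cytokine mRNA read by qRT-PCR as relative normalized expression (fold) against vehicle-treated cells.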

[8] = target: T1, Stimulator of interferon genes protein; experiment: Activation of human STING expressed in human PBMC cells assessed as phosphorylation at (ser366) at 10 uM incubated for 2 hrs and measured by Western blot analysis; type: cell-based; conditions: filed as activator; in short: as §2
[9] = test system: Stimulator of interferon genes protein (Homo sapiens), Q86WV6 [R71H,G230A,R293Q]; experiment: Activation of human STING HAQ mutant expressed in HEK293T cells assessed as phosphorylation of IRF-3 at (Ser396) at 10 uM incubated for 2 hrs and measured by Western blot analysis; type: cell-based; conditions: filed as activator; in short: as §1
[10] = Stability in human plasma at 37 degC by LC-MS/MS analysis; type: ADME, cell-free
In short: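 Compound at 10 μM was incubated in mouse or human plasma at 37°C and its stability assessed.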

HEK293T [11] = experiment: Induction of STING R232H mutant (unknown origin) expressed in HEK293T cells assessed as increase in luciferase coupled ISG54-ISRE activity incubated for 18 hrs luciferase reporter gene assay; type: cell-based; conditions: Homo sapiens, filed as activator
[12] = Chemical stability of compound in buffer at pH 3 to 8
HEK293T [13] = experiment: Induction of STING Q mutant (unknown origin) expressed in HEK293T cells assessed as increase in luciferase coupled ISG54-ISRE activity incubated for 18 hrs luciferase reporter gene assay; type: cell-based; conditions: Homo sapiens, filed as activator
[14] = test system: Stimulator of interferon genes protein (Homo sapiens), Q86WV6 [UNDEFINED MUTATION]; experiment: Activation of human STING R232 in human dendritic cells assessed as induction of CD86 measured by qt-PCR analysis; type: cell-based; conditions: Dendritic cell, filed as activator
In short: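 PBMC isolated on Histopaque 1077, ACK-lysed, monocytes purified by MACS. Monocytes at 1 x 10^6 cells/ml in RPMI/10% FBS with 100ng/ml GMCSF and 50ng/ml IL4, 37 °C, 5% CO2, for 24–36 h. Compound added (1% DMSO final) for 6 h. CD86 and CD83 read by qPCR as fold of vehicle-treated cells.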

HEK293T [15] = experiment: Activation of human STING R232H mutant expressed in HEK293T cells assessed as phosphorylation at (Ser366) upto 10 uM incubated for 2 hrs and measured by Western blot analysis; type: cell-based; conditions: filed as activator, dose microM <=10, time 2.0 hrs; in short: as §1
[16] = target: T1, Stimulator of interferon genes protein; experiment: Activation of human STING in human PBMC cells assessed as induction of TNFalpha expression at 10 uM measured by qt-PCR analysis; type: cell-based; conditions: filed as activator; in short: as §3
[17] = test system: Stimulator of interferon genes protein (Homo sapiens), Q86WV6 [UNDEFINED MUTATION]; experiment: Activation of human STING R232 in A 172 cells assessed as phosphorylation at (Ser366) at 10 uM incubated for 2 hrs and measured by Western blot analysis; type: cell-based; conditions: filed as activator; in short: as §2
Cytochrome P450 3A4 = Cytochrome P450 3A4 (Homo sapiens, UniProt P08684); experiment: Inhibition of CYP3A4 (unknown origin); type: ADME
Sequence of Cytochrome P450 3A4 (P08684 whole entry): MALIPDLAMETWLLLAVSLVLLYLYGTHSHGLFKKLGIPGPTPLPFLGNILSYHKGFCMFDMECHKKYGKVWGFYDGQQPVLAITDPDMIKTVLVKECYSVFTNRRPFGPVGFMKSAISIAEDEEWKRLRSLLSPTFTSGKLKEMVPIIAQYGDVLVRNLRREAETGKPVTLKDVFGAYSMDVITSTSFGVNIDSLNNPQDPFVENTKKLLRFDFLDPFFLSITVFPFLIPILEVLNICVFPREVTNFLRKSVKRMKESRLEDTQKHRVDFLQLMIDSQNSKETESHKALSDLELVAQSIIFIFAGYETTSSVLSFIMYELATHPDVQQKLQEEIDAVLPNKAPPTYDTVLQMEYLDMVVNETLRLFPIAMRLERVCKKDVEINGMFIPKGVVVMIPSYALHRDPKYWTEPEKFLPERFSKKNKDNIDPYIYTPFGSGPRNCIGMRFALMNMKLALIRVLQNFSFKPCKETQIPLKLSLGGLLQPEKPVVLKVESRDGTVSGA

[18] = target: T2, Stimulator of interferon genes protein (Mus musculus) (UniProt Q3TBT3); experiment: Activation of mouse STING
T2 sequence (whole entry): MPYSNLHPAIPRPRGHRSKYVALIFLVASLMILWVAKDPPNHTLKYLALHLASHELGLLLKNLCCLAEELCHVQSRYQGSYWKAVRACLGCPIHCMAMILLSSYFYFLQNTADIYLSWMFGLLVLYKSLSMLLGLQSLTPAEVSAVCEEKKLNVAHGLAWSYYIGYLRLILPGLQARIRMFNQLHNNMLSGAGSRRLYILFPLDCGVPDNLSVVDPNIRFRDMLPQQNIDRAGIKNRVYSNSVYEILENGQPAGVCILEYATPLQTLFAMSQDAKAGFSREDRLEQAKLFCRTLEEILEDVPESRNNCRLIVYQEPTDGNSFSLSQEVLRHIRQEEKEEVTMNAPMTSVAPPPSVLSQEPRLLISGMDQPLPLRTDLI

[19] = test system: Stimulator of interferon genes protein (Homo sapiens), Q86WV6 [UNDEFINED MUTATION]; experiment: Activation of human STING R232 in A 172 cells assessed as phosphorylation of IRF-3 at (Ser396) at 10 uM incubated for 2 hrs and measured by Western blot analysis; type: cell-based; conditions: filed as activator; in short: as §2

CC1(C)C(=O)N(Cc2c(F)cccc2Cl)c2cc(C(=O)NCc3c(F)cc(F)cc3F)ccc21
Activity [1]: Active | inhibition at 10 µM (hERG (KCNH2)): 20% | Activity (CCRF-SB): Active | Activity (HEK293T [2]): Dose-dependent effect | Activity (HeLa): Non-Toxic | Activity [3]: Active | Activity [4]: Active | Activity [5]: Active | Activity [6]: Active | Activity [7]: Active | Activity [8]: Active | Activity [9]: Active | Stabilty [10]: Stable | Activity (HEK293T [11]): Active | Stabilty [12]: Stable | Activity (HEK293T [13]): Active | Activity [14]: Active | Activity (HEK293T [15]): Dose-dependent effect | Activity [16]: Active | Activity [17]: Active | inhibition (INH) (Cytochrome P450 3A4): Not Active | Activity [18]: inactive | Activity [19]: Active
